ChEMBL document CHEMBL1130251, “Enzymatic properties of the unnatural beta-L-enantiomers of 2',3'-dideoxyadenosine and 2',3'-didehydro-2',3'-dideoxyadenosine” (J Med Chem, 1997)

Key:
Adenosine deaminase = target: T1, Adenosine deaminase (Bos taurus, UniProt P56658); assay: inhibitory activity against Adenosine deaminase
T1 sequence (P56658 whole entry): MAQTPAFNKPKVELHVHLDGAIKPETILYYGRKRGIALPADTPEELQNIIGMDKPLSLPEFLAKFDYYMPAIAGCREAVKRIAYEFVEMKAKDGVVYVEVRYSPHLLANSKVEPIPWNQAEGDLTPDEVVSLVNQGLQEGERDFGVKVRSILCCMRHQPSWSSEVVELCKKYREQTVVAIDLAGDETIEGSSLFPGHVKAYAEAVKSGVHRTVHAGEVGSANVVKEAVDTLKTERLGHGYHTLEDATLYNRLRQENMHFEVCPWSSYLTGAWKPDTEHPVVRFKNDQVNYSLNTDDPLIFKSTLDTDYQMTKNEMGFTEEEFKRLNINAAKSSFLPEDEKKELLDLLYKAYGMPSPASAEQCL
How it was run: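 Adenosine deaminase (calf intestinal mucosa, type VIII) at 37 °C in 50 mM phosphate pH 7.5. Substrate tests used 20–80 μM nucleoside and 0.01–1 unit enzyme, with HPLC product analysis. Inhibition was read by UV spectrometry with adenosine 20–100 μM. Ki was taken from Lineweaver–Burk plots assuming competitive inhibition.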

[1] = Half life of the compound; type: ADME
How it was run: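 Deamination by calf intestinal mucosa adenosine deaminase (type VIII) at 37 °C in 50 mM phosphate buffer pH 7.5. Substrate 20–80 μM with 0.01–1 unit of enzyme depending on substrate. Conversion followed over time by HPLC on C-18 with a phosphate pH 6 / acetonitrile gradient, which also confirmed the deaminated nucleoside as sole product.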

SMILES	Ki (Adenosine deaminase)	half-life [1]
Nc1ncnc2c1ncn2[C@H]1CC[C@@H](CO)O1	120 µM	–
Nc1ncnc2c1ncn2[C@H]1C=C[C@@H](CO)O1	–	74.4 h
